{"data": "Results pooled from the literature", "target": "Tyrosine-protein kinase FRK (FRK, Homo sapiens, UniProt P42685)", "note": "Lines come from different studies, so protocols differ."}
{"read-out": "enzyme activity", "mode": "inhibitor", "concentration": "1 µM", "measurement": "inhibition", "result": "0%", "SMILES": "CN1CC(Oc2cnc(C#N)cc2-c2ccn3nc(NC(=O)C4CC4)cc3c2)C1"}
{"read-out": "cell-free assay", "technique": "competition with immobilised ligand", "concentration": "1 µM", "measurement": "remaining binding", "result": "100%", "SMILES": "CCOCCn1cc(C(=O)Nc2ccc(-n3nc(-c4cccnc4)cc3C(F)(F)F)cn2)ccc1=O"}
{"read-out": "cell-free assay", "mode": "inhibitor", "concentration": "20 µM", "measurement": "remaining signal", "result": "0.15%", "SMILES": "Nc1ncnc2occ(-c3ccc(NC(=O)Nc4cc(C(F)(F)F)ccc4F)cc3)c12"}
{"read-out": "enzyme activity", "mode": "inhibitor", "concentration": "0.5 µM", "measurement": "remaining activity", "result": "100%", "SMILES": "O=c1c2ccccc2[nH]c(=S)n1CCN1CCC(=C(c2ccc(F)cc2)c2ccc(F)cc2)CC1"}
{"read-out": "cell-free assay", "technique": "competition with immobilised ligand", "concentration": "1 µM", "measurement": "remaining binding", "result": "89%", "SMILES": "CCCOc1ccc([C@@H]2[C@@H](C(=O)O)[C@H](c3ccc4c(c3)OCO4)CN2CC(=O)Nc2c(CC)cccc2CC)cc1"}
{"read-out": "enzyme activity", "mode": "inhibitor", "concentration": "1 µM", "measurement": "remaining activity", "result": "57.7%", "SMILES": "CC(C)(O)[C@H]1CC[C@H](Nc2ccc3ncc(-c4cccc(C(F)(F)F)c4)n3n2)CC1"}
{"read-out": "enzyme activity", "mode": "inhibitor", "concentration": "1 µM", "measurement": "inhibition", "result": "20%", "SMILES": "COc1cc2ncnc(Nc3ccc(Oc4ccccc4)c(C)c3C)c2cc1OC"}
{"read-out": "cell-free assay", "technique": "competition with immobilised ligand", "concentration": "1 µM", "measurement": "remaining binding", "result": "73%", "SMILES": "O=C1CCc2cc(Nc3cc(OC4CCOCC4)c([N+](=O)[O-])cc3Cl)ccc2N1"}
{"read-out": "enzyme activity", "mode": "inhibitor", "technique": "radiometric", "concentration": "1 µM", "measurement": "remaining activity", "result": "111%", "SMILES": "CC(C)(C)c1nc(-c2cccc(NS(=O)(=O)c3c(F)cccc3F)c2F)c(-c2ccnc(N)n2)s1"}
{"read-out": "enzyme activity", "mode": "inhibitor", "concentration": "0.1 µM", "measurement": "activity vs control", "result": "67%", "SMILES": "Cc1cc(NC(=O)c2cccc3cc(-c4cccc5[nH]nc(N)c45)ccc23)ccc1F"}
{"read-out": "cell-free assay", "technique": "competition with immobilised ligand", "concentration": "1 µM", "measurement": "remaining binding", "result": "81%", "SMILES": "C[C@@]1(Cc2ccc(C#N)cc2)C(=O)N(c2cc(Cl)cc(Cl)c2)c2ncc(C(=O)NC3(c4nc(C5CCC5)no4)CC3)n21"}
{"read-out": "enzyme activity", "mode": "inhibitor", "concentration": "10 µM", "measurement": "remaining activity", "result": "87.3%", "SMILES": "Cc1sc(C(=O)NC2COC2)cc1-n1cc(NC(=O)Nc2c(F)cccc2Cl)cn1"}
{"read-out": "cell-free assay", "technique": "competition with immobilised ligand", "concentration": "0.1 µM", "measurement": "remaining binding", "result": "100%", "SMILES": "C[C@@H]1CN(c2cc(-c3n[nH]c4ccc(OC5(C)CC5)cc34)ncn2)C[C@H](C)O1"}
{"read-out": "enzyme activity", "mode": "inhibitor", "concentration": "23.5 nM", "measurement": "remaining activity", "result": "16%", "SMILES": "Cc1ccc(C(=O)Nc2ccc(CN3CCN(C)CC3)c(C(F)(F)F)c2)cc1C#Cc1cnc2cccnn12"}
{"read-out": "cell-free assay", "concentration": "0.5 µM", "measurement": "remaining signal", "result": "97.2%", "SMILES": "O=C1NC(=O)c2cc(Nc3ccc(F)cc3)c(Nc3ccc(F)cc3)cc21"}
{"read-out": "enzyme activity", "mode": "inhibitor", "concentration": "10 µM", "measurement": "inhibition", "result": "93%", "SMILES": "CCN(CC)CCNC(=O)c1c(C)[nH]c(/C=C2\\C(=O)Nc3ccc(F)cc32)c1C"}
{"read-out": "enzyme activity", "mode": "inhibitor", "concentration": "0.1 µM", "measurement": "inhibition", "result": "86%", "SMILES": "COc1cc2nccc(Oc3ccc(NC(=O)c4c5n(n(-c6ccc(F)cc6)c4=O)CCCC5)cc3)c2cc1OC"}
{"read-out": "cell-free assay", "concentration": "0.5 µM", "measurement": "remaining signal", "result": "92.7%", "SMILES": "N#CCCc1ccc2c(c1)-c1[nH]c3ccc([N+](=O)[O-])cc3c1CC(=O)N2"}
{"read-out": "enzyme activity", "mode": "inhibitor", "concentration": "10 µM", "measurement": "remaining activity", "result": "96%", "SMILES": "CCCOc1ccc(OC)c(F)c1C(=O)c1ccc(C(=O)N[C@@H]2CNC[C@H]2NC(=O)c2ccc3[nH]ncc3c2)cc1"}
{"read-out": "enzyme activity", "mode": "inhibitor", "concentration": "5 µM", "measurement": "remaining activity", "result": "97.4%", "SMILES": "O=C(Nc1cnn(-c2csc(C(=O)NC3COC3)c2)c1)Nc1ccccc1Cl"}
{"read-out": "cell-free assay", "technique": "competition with immobilised ligand", "concentration": "1 µM", "measurement": "remaining binding", "result": "100%", "SMILES": "COc1cc(-c2cn(C3CCc4c(F)cccc4N(CC(F)(F)F)C3=O)nn2)ccc1-n1cnc(C)c1 (stereo not shown)"}
{"read-out": "cell-free assay", "concentration": "0.5 µM", "measurement": "remaining signal", "result": "79.5%", "SMILES": "COc1cc2c(Nc3ccc(Br)cc3F)ncnc2cc1OCC1CCN(C)CC1"}
